Source: ChEMBL document CHEMBL5303300, “EUbOPEN Chemogenomics Library - Multiplex” (2023)
Values joined by “and” are separate entries in the source; they are usually repeats but may differ in a detail not shown here. Identical values can stand only once.

Tested on: HEK-293T
Assay: Multiplex assay against HEK293T
Assay type: toxicity, cell-based
Settings: human, number of replicates 2
Procedure, shortened: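 With compound added, live cells were imaged on a CQ1 microscope at 37°C and 5% CO2; staining with Hoechst33342, BioTracker Green Microtubule Cytoskeleton Dye, MitoTracker Red and Annexin V Alexa Fluor 680 had been done at seeding. The CellPathfinder machine-learning gating scheme split cells into Hoechst high-intensity objects or normal cells, normal cells into healthy, pyknosed or fragmented nuclei, and pyknosed cells into mitotic or apoptotic. The tubulin, mitochondrial-mass and membrane-permeability phenotypes are per cents of healthy-nucleus cells.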

[1] = 12 h, 1 µM, compound concentration 1 uM
[2] = 12 h, 10 µM, compound concentration 10 uM
[3] = 24 h, 1 µM, compound concentration 1 uM
[4] = 24 h, 10 µM, compound concentration 10 uM
[5] = 48 h, 1 µM, compound concentration 1 uM
[6] = 48 h, 10 µM, compound concentration 10 uM

For `COCCNC1CCC(Nc2cc(-c3csc(NCC4(C#N)CCOCC4)n3)c(Cl)cn2)CC1` (stereo unspecified), the “Population Apoptotic (%)” value [1] was 38% and 65%, the “Population Fragmented Nuclei (%)” value [1] was 4% and 2% and the “Population Healthy Nuclei (%)” value [1] was 81% and 83%. For the same compound, the “Population Hoechst High Intensity Objects (%)” value [1] was 7% and 9%, the “Population Membrane Permeable-Phenotype (%)” value [1] was 3% and 2% and the “Population Mitochondria Different-Phenotype (%)” value [1] was 50% and 51%. The “Population Mitotic Cells (%)” value [1] was 61% and 34%, the “Population Normal (%)” value [1] was 92% and 90% and the “Population Pyknosed Nuclei (%)” value [1] was 13% and 14%. The “Population Tubulin-Different-Phenotype (%)” value [1] was 76% and 80%, the “Total Cell Count” value [1] was 472 and 403 and the “Population Apoptotic (%)” value [2] was 74% and 66%. The “Population Fragmented Nuclei (%)” value [2] was 1% and 2%, the “Population Healthy Nuclei (%)” value [2] was 77% and 83% and the “Population Hoechst High Intensity Objects (%)” value [2] was 10% and 12%. The “Population Membrane Permeable-Phenotype (%)” value [2] was 2% and 3%, the “Population Mitochondria Different-Phenotype (%)” value [2] was 69% and 65% and the “Population Mitotic Cells (%)” value [2] was 25% and 33%. For the same compound, the “Population Normal (%)” value [2] was 89% and 87%, the “Population Pyknosed Nuclei (%)” value [2] was 20% and 14% and the “Population Tubulin-Different-Phenotype (%)” value [2] was 96% and 94%. For the same compound, the “Total Cell Count” value [2] was 313 and 412, the “Population Apoptotic (%)” value [3] was 48% and 66% and the “Population Fragmented Nuclei (%)” value [3] was 2% and 4%. The “Population Healthy Nuclei (%)” value [3] was 88% and 83%, the “Population Hoechst High Intensity Objects (%)” value [3] was 13% and 16% and the “Population Membrane Permeable-Phenotype (%)” value [3] was 1% and 2%. The “Population Mitochondria Different-Phenotype (%)” value [3] was 62% and 58%, the “Population Mitotic Cells (%)” value [3] was 51% and 33% and the “Population Normal (%)” value [3] was 86% and 83%. For the same compound, the “Population Pyknosed Nuclei (%)” value [3] was 8% and 12%, the “Population Tubulin-Different-Phenotype (%)” value [3] was 72% and 74% and the “Total Cell Count” value [3] was 431 and 359. For the same compound, the “Population Apoptotic (%)” value [4] was 91% and 67%, the “Population Fragmented Nuclei (%)” value [4] was 3% and the “Population Healthy Nuclei (%)” value [4] was 82% and 87%. For the same compound, the “Population Hoechst High Intensity Objects (%)” value [4] was 15% and 21%, the “Population Membrane Permeable-Phenotype (%)” value [4] was 2% and the “Population Mitochondria Different-Phenotype (%)” value [4] was 81% and 75%. For the same compound, the “Population Normal (%)” value [4] was 84% and 78%, the “Population Pyknosed Nuclei (%)” value [4] was 14% and 8% and the “Population Tubulin-Different-Phenotype (%)” value [4] was 93% and 92%. The “Total Cell Count” value [4] was 294 and 402, the “Population Apoptotic (%)” value [5] was 55% and 65% and the “Population Fragmented Nuclei (%)” value [5] was 1% and 5%. For the same compound, the “Population Healthy Nuclei (%)” value [5] was 91% and 84%, the “Population Hoechst High Intensity Objects (%)” value [5] was 14% and 17% and the “Population Membrane Permeable-Phenotype (%)” value [5] was 1% and 2%. The “Population Mitochondria Different-Phenotype (%)” value [5] was 71% and 68%, the “Population Mitotic Cells (%)” value [5] was 45% and 34% and the “Population Normal (%)” value [5] was 85% and 82%. The “Population Pyknosed Nuclei (%)” value [5] was 7% and 9%, the “Population Tubulin-Different-Phenotype (%)” value [5] was 75% and the “Total Cell Count” value [5] was 317 and 304. For the same compound, the “Population Apoptotic (%)” value [6] was 92% and 82%, the “Population Fragmented Nuclei (%)” value [6] was 1% and 4% and the “Population Healthy Nuclei (%)” value [6] was 78% and 85%. For the same compound, the “Population Hoechst High Intensity Objects (%)” value [6] was 13% and 22%, the “Population Membrane Permeable-Phenotype (%)” value [6] was 3% and 1% and the “Population Mitochondria Different-Phenotype (%)” value [6] was 85% and 82%. The “Population Mitotic Cells (%)” value [6] was 7% and 17%, the “Population Normal (%)” value [6] was 86% and 77% and the “Population Pyknosed Nuclei (%)” value [6] was 19% and 9%. For the same compound, the “Population Tubulin-Different-Phenotype (%)” value [6] was 95% and 90% and the “Total Cell Count” value [6] was 237 and 368.

`C[C@H](N)Cn1ccc2cc(F)c(Cl)cc21.O=C(O)/C=C/C(=O)O` was tested, and the “Population Apoptotic (%)” value [1] was 38% and 46%, the “Population Fragmented Nuclei (%)” value [1] was 3% and 2% and the “Population Healthy Nuclei (%)” value [1] was 82% and 85%. For the same compound, the “Population Hoechst High Intensity Objects (%)” value [1] was 8%, the “Population Membrane Permeable-Phenotype (%)” value [1] was 1% and the “Population Mitochondria Different-Phenotype (%)” value [1] was 17% and 15%. The “Population Mitotic Cells (%)” value [1] was 61% and 53%, the “Population Normal (%)” value [1] was 91% and the “Population Pyknosed Nuclei (%)” value [1] was 14% and 11%. The “Population Tubulin-Different-Phenotype (%)” value [1] was 59% and 53%, the “Total Cell Count” value [1] was 737 and 645 and the “Population Apoptotic (%)” value [2] was 58% and 55%. For the same compound, the “Population Fragmented Nuclei (%)” value [2] was 4% and 5%, the “Population Healthy Nuclei (%)” value [2] was 83% and 79% and the “Population Hoechst High Intensity Objects (%)” value [2] was 8% and 9%. For the same compound, the “Population Membrane Permeable-Phenotype (%)” value [2] was 5% and 1%, the “Population Mitochondria Different-Phenotype (%)” value [2] was 28% and 20% and the “Population Mitotic Cells (%)” value [2] was 41% and 44%. The “Population Normal (%)” value [2] was 91% and 90%, the “Population Pyknosed Nuclei (%)” value [2] was 12% and 14% and the “Population Tubulin-Different-Phenotype (%)” value [2] was 81% and 72%. The “Total Cell Count” value [2] was 443 and 563, the “Population Apoptotic (%)” value [3] was 52% and 57% and the “Population Fragmented Nuclei (%)” value [3] was 10% and 6%. The “Population Healthy Nuclei (%)” value [3] was 77% and 82%, the “Population Hoechst High Intensity Objects (%)” value [3] was 7% and the “Population Membrane Permeable-Phenotype (%)” value [3] was 1% and 2%. The “Population Mitochondria Different-Phenotype (%)” value [3] was 6% and 4%, the “Population Mitotic Cells (%)” value [3] was 47% and 42% and the “Population Normal (%)” value [3] was 92%. The “Population Pyknosed Nuclei (%)” value [3] was 12% and 10%, the “Population Tubulin-Different-Phenotype (%)” value [3] was 32% and 28% and the “Total Cell Count” value [3] was 1141 and 1024. For the same compound, the “Population Apoptotic (%)” value [4] was 63% and 59%, the “Population Fragmented Nuclei (%)” value [4] was 8% and 7% and the “Population Healthy Nuclei (%)” value [4] was 83% and 84%. The “Population Hoechst High Intensity Objects (%)” value [4] was 9% and 11%, the “Population Membrane Permeable-Phenotype (%)” value [4] was 2% and 3% and the “Population Mitochondria Different-Phenotype (%)” value [4] was 16% and 8%. The “Population Mitotic Cells (%)” value [4] was 36% and 40%, the “Population Normal (%)” value [4] was 90% and 88% and the “Population Pyknosed Nuclei (%)” value [4] was 7% and 8%. The “Population Tubulin-Different-Phenotype (%)” value [4] was 72% and 40%, the “Total Cell Count” value [4] was 634 and 884 and the “Population Apoptotic (%)” value [5] was 18% and 17%. For the same compound, the “Population Fragmented Nuclei (%)” value [5] was 17% and 11%, the “Population Healthy Nuclei (%)” value [5] was 80% and 85% and the “Population Hoechst High Intensity Objects (%)” value [5] was 9%. The “Population Membrane Permeable-Phenotype (%)” value [5] was 5% and 3%, the “Population Mitochondria Different-Phenotype (%)” value [5] was 0% and the “Population Mitotic Cells (%)” value [5] was 81% and 82%. For the same compound, the “Population Normal (%)” value [5] was 90%, the “Population Pyknosed Nuclei (%)” value [5] was 2% and the “Population Tubulin-Different-Phenotype (%)” value [5] was 14% and 11%. The “Total Cell Count” value [5] was 2886 and 2112, the “Population Apoptotic (%)” value [6] was 40% and 17% and the “Population Fragmented Nuclei (%)” value [6] was 15% and 12%. The “Population Healthy Nuclei (%)” value [6] was 80% and 84%, the “Population Hoechst High Intensity Objects (%)” value [6] was 11% and 7% and the “Population Membrane Permeable-Phenotype (%)” value [6] was 8% and 4%. For the same compound, the “Population Mitochondria Different-Phenotype (%)” value [6] was 1%, the “Population Mitotic Cells (%)” value [6] was 59% and 82% and the “Population Normal (%)” value [6] was 88% and 92%. The “Population Pyknosed Nuclei (%)” value [6] was 3%, the “Population Tubulin-Different-Phenotype (%)” value [6] was 36% and 20% and the “Total Cell Count” value [6] was 1535 and 2025.
